Assay results taken from ChEMBL document CHEMBL1139110, “Structure-activity relationships of some taxoids as multidrug resistance modulator” (Bioorg Med Chem Lett, 2007).
In brackets after ≈: the same amount, converted by molar mass.

Legend:
[1] = Effect on calcein accumulation in multidrug-resistant human 2780AD cells at 25 ug/ml relative to control; assay type: functional, A2780 ADR
Method in brief: (§1)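 Multidrug-resistant human ovarian cancer 2780AD cells were exposed to test compounds at […], with verapamil as the positive control. Calcein accumulated in the cells was measured relative to a control experiment. Values are the mean of triplicate determinations.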

[2] = Cytotoxicity againt human WI38 cells; assay type: cell-based; settings: WI-38
Method in brief: (§2)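 IC50 was determined against WI-38, VA-13 and HepG2 cells and is given as the mean of duplicate determinations.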

[3] = Effect on calcein accumulation in multidrug-resistant human 2780AD cells at 0.25 ug/ml relative to control; assay type: functional, A2780 ADR; method in brief: as §1
WI-38 VA13 = test: Cytotoxicity againt human VA13 cells; assay type: functional, cell-based; method in brief: as §2
HepG2 = test: Cytotoxicity againt human HepG2 cells; assay type: functional, cell-based; method in brief: as §2
[4] = Effect on calcein accumulation in multidrug-resistant human 2780AD cells at 2.5 ug/ml relative to control; assay type: functional, A2780 ADR; method in brief: as §1
[5] = Cytotoxicity againt multidrug-resistant human 2780AD cells; assay type: functional, cell-based; settings: A2780 ADR
Method in brief: (§3)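 Each drug was tested alone or with a modulator added at final […]; verapamil was the reference modulator. Values are the mean of triplicate determinations.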

A2780 = test: Cytotoxicity againt human A2780 cells; assay type: functional, cell-based; method in brief: as §3

| Compound | Activity [1] | IC50 [2] | Activity [3] | IC50 (WI-38 VA13) | IC50 (HepG2) | Activity [4] | IC50 [5] | IC50 (A2780) |
| --- | --- | --- | --- | --- | --- | --- | --- | --- |
| CC(=O)O[C@H]1[C@H](O)C2=C(C)C(=O)C[C@@H]([C@@H](OC(=O)c3ccccc3)[C@H]3[C@@]1(C)CC[C@H]1OC[C@]13O)C2(C)C | 134% | 0.67 mg/L (≈ 1.31 µM) | 115% | 67 mg/L (≈ 131 µM) | 43.2 mg/L (≈ 84.3 µM) | 118% | – | – |
| CC[C@]1(O)C[C@H]2CN(CCc3c([nH]c4ccccc34)[C@@](C(=O)OC)(c3cc4c(cc3OC)N(C=O)[C@H]3[C@@](O)(C(=O)OC)[C@H](OC(C)=O)[C@]5(CC)C=CCN6CC[C@]43[C@@H]65)C2)C1 [VINCRISTINE] | – | – | – | – | – | – | 0.895 µM | 0.0009 µM |
| CC(=O)O[C@H]1C(=O)[C@]2(C)CC[C@H]3OC[C@@]3(O)[C@H]2[C@H](OC(=O)c2ccccc2)[C@@H]2CC(=O)C(C)=C1C2(C)C | 137% | 7.38 mg/L (≈ 14.5 µM) | 101% | 7.93 mg/L (≈ 15.5 µM) | 30.1 mg/L (≈ 59 µM) | 120% | – | – |
| CC(=O)O[C@H]1C(=O)[C@@]2(C)[C@H]([C@H](OC(=O)c3ccccc3)[C@]3(O)C[C@H](O)C(C)=C1C3(C)C)[C@]1(OC(C)=O)CO[C@@H]1C[C@@H]2O [BACCATIN III] | 81% | 16.1 mg/L (≈ 27.4 µM) | 93% | 0.84 mg/L (≈ 1.43 µM) | 9.91 mg/L (≈ 16.9 µM) | 84% | – | – |
| CC(=O)O[C@H]1C(=O)[C@@]2(C)[C@H]([C@H](OC(=O)c3ccccc3)[C@]3(O)C[C@H](OC(=O)[C@H](O)[C@@H](NC(=O)c4ccccc4)c4ccccc4)C(C)=C1C3(C)C)[C@]1(OC(C)=O)CO[C@@H]1C[C@@H]2O [PACLITAXEL] | – | – | – | – | – | – | 0.535 µM | 0.0007 µM |
| COc1cccc2c1C(=O)c1c(O)c3c(c(O)c1C2=O)C[C@@](O)(C(=O)CO)C[C@@H]3O[C@H]1C[C@H](N)[C@H](O)[C@H](C)O1 [DOXORUBICIN] | – | – | – | – | – | – | 0.909 µM | 0.013 µM |
| CC(=O)O[C@@H]1[C@@H]2CC(=O)C(C)=C([C@@H](OC(C)=O)[C@H](OC(C)=O)[C@]3(C)CC[C@H]4OC[C@@]4(O)[C@@H]13)C2(C)C | 123% | 77 mg/L (≈ 156 µM) | 115% | > 100 mg/L | > 100 mg/L | 120% | – | – |
| CC(=O)O[C@@H]1C2=C(C)C(=O)C[C@@H]([C@@H](OC(=O)c3ccccc3)[C@H]3[C@@](C)(CC[C@H]4OC[C@]43O)[C@H]1OC(C)=O)C2(C)C | 135% | 0.82 mg/L (≈ 1.48 µM) | 97% | 51.9 mg/L (≈ 93.6 µM) | 7.32 mg/L (≈ 13.2 µM) | 119% | – | – |
| CC(=O)O[C@H]1C(=O)[C@]2(C)CC[C@H](O)[C@@](O)(CO)[C@H]2[C@H](OC(=O)c2ccccc2)[C@@H]2CC(=O)C(C)=C1C2(C)C | 112% | 57.4 mg/L (≈ 109 µM) | 88% | 59.6 mg/L (≈ 113 µM) | 33.4 mg/L (≈ 63.2 µM) | 114% | – | – |
| CC(=O)O[C@@H]1[C@@H]2CC(=O)C(C)=C([C@@H](OC(C)=O)[C@H](OC(C)=O)[C@]3(C)CC[C@H](O)[C@@](O)(CO)[C@@H]13)C2(C)C | 88% | 85.3 mg/L (≈ 167 µM) | 79% | 9.73 mg/L (≈ 19.1 µM) | > 100 mg/L | 94% | – | – |
| CC(=O)O[C@@]12CO[C@@H]1C[C@H](O)[C@@]1(C)C(=O)[C@H](O)C3=C(C)[C@@H](O)C[C@@](O)([C@@H](OC(=O)c4ccccc4)[C@H]21)C3(C)C | 93% | – | 95% | – | – | 90% | – | – |
| CC(=O)OC[C@]1(O)[C@@H](O)CC[C@@]2(C)[C@@H](OC(C)=O)[C@H](OC(C)=O)C3=C(C)C(=O)C[C@@H]([C@@H](O)[C@@H]21)C3(C)C | 126% | > 100 mg/L | 88% | 8.47 mg/L (≈ 16.6 µM) | > 100 mg/L | 97% | – | – |
| CC1=C2[C@@H](O)[C@H](O)[C@]3(C)CC[C@H]4OC[C@@]4(O)[C@H]3[C@H](OC(=O)c3ccccc3)[C@H](CC1=O)C2(C)C | 106% | > 100 mg/L | 105% | > 100 mg/L | 67.7 mg/L (≈ 144 µM) | 110% | – | – |
| CC(=O)O[C@@H]1[C@@H]2C[C@@H](O)C(C)=C([C@@H](OC(C)=O)[C@H](OC(C)=O)[C@]3(C)CC[C@H]4OC[C@@]4(O)[C@@H]13)C2(C)C | 96% | 76.2 mg/L (≈ 154 µM) | 82% | > 100 mg/L | > 100 mg/L | 95% | – | – |
| COc1ccc(CCN(C)CCCC(C#N)(c2ccc(OC)c(OC)c2)C(C)C)cc1OC (stereo unspecified) | 140% | – | 99% | – | – | 103% | – | – |
| CC(=O)O[C@@H]1[C@@H]2C[C@H](O)C(C)=C([C@@H](OC(C)=O)[C@H](OC(C)=O)[C@]3(C)CC[C@H]4OC[C@@]4(O)[C@@H]13)C2(C)C | 95% | 8.39 mg/L (≈ 17 µM) | 94% | 81.5 mg/L (≈ 165 µM) | > 100 mg/L | 95% | – | – |
| CC(=O)OC[C@]1(O)[C@@H](O)CC[C@@]2(C)[C@@H](OC(C)=O)[C@H](OC(C)=O)C3=C(C)C(=O)C[C@@H]([C@@H](OC(=O)/C=C/c4ccccc4)[C@@H]21)C3(C)C | 145% | 68.1 mg/L (≈ 106 µM) | 88% | 82.3 mg/L (≈ 128 µM) | 2.14 mg/L (≈ 3.34 µM) | 116% | – | – |
| CC(=O)O[C@@H]1C2=C(C)C(=O)C[C@@H]([C@@H](OC(=O)c3ccccc3)[C@H]3[C@@](C)(CC[C@H]4OC[C@]43O)[C@H]1O)C2(C)C | 140% | 42.3 mg/L (≈ 82.5 µM) | 99% | > 100 mg/L | 77.7 mg/L (≈ 152 µM) | 102% | – | – |
| CC(=O)O[C@H]1C(=O)[C@]2(C)CC[C@H]3OC[C@@]3(O)[C@H]2[C@H](OC(=O)c2ccccc2)[C@@H]2C[C@H](O)C(C)=C1C2(C)C | 163% | 54.2 mg/L (≈ 106 µM) | 96% | 77 mg/L (≈ 150 µM) | 69.9 mg/L (≈ 136 µM) | 129% | – | – |
